Data on 15 compounds can be found in ChEMBL document CHEMBL3272138, “Prostaglandins and congeners. 16. Synthesis and bronchodilator activity of dl-11-doexy-3-thiaprostaglandins” (1977).

In general, ED50 refers to the dose that gives a 50% effect, or the effect in half of the subjects. For orientation: inhibition in vivo means the drop in the measured response relative to a control, in per cent.

Experiment [1] concerns Canis familiaris. Kind of experiment: Bronchodilatory activity in anesthetized dog assessed as inhibition of pilocarpine-induced bronchospasms at 0.016 to 0.032 ug/kg administered through aerosol 15 mins post challenge measured up to 1 hr. Type of experiment: functional, Canis lupus familiaris. In short, it runs like this:
(§1)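 In anesthetized dogs, a long-lasting bronchospasm was induced by pilocarpine, 400 µg/kg injection then 4 µg/kg/min perfusion, requiring an airway resistance increase of at least 200–300% over resting. After a 15-min control period, the compound was delivered by ultrasonic aerosol. Inhibition of bronchoconstriction was followed for the 1-h experiment.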

In experiment [2] the test system is Cavia porcellus. As to the kind of experiment: Bronchodilator activity in iv dosed Hartley guinea pig assessed as inhibition of serotonin-induced bronchoconstriction administered 2 mins post serotonin challenge as 3 to 4 doses in 15 mins interval. It is filed as functional. In short, it runs like this:
(§2)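 Guinea pigs under urethane anesthesia, gallamine-paralyzed and artificially ventilated (60 strokes/min). Bronchospasm was evoked by iv acetylcholine (40–150), histamine (5.6–22.5) or serotonin (7.5–30 μg/kg), giving a 20–50 cm water rise in tracheal pressure, every 5 min. Three or four log-spaced iv doses (esters in 10% aqueous ethanol) were given at 15-min intervals, with ≥4 animals per spasmogen. ED50 (–50% variation of the first spasm) came from a semilog regression; if never reached, ED50 > maximal dose.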

Experiment [3] deals with Cavia porcellus. As to the kind of experiment: Bronchodilator activity in iv dosed Hartley guinea pig assessed as inhibition of histamine-induced bronchoconstriction administered 2 mins post histamine challenge as 3 to 4 doses in 15 mins interval. It is filed as functional. In short, it runs like this:
as §2

The subject of experiment [4] is Cavia porcellus. As to the kind of experiment: Bronchodilator activity in iv dosed Hartley guinea pig assessed as inhibition of acetylcholine-induced bronchoconstriction administered 2 mins post acetylcholine challenge as 3 to 4 doses in 15 mins interval. Type of experiment: functional. To be noted: for ED50: Cavia porcellus, Hartley, iv. In short, it runs like this:
as §2

The subject of experiment [5] is Canis familiaris. Kind of experiment: Bronchodilatory activity in anesthetized dog assessed as inhibition of pilocarpine-induced bronchospasms compound administered through aerosol 15 mins post challenge measured up to 1 hr. Type of experiment: functional. To be noted: Canis lupus familiaris, inhaled or nasal. In short, it runs like this:
as §1

Experiment [6] relates to Cavia porcellus. Kind of experiment: Bronchodilator activity in Hartley guinea pig assessed as inhibition of serotonin-induced bronchoconstriction at 3.2 mg/kg, iv administered 2 mins post serotonin challenge as 3 to 4 doses in 15 mins interval. It is filed as functional. In short, it runs like this:
(§3)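 Urethane (1.5 g/kg ip) anesthetized, gallamine-curarized, ventilated guinea pigs. Spasms were induced by 12-s iv jugular injections every 5 min to raise tracheal pressure 20–50 cm water: acetylcholine 40–150, histamine 5.6–22.5, or serotonin 7.5–30 μg/kg. The drug was given iv over 1 min, 2 min after three stable control spasms. Salts were given as such and esters in 10% aqueous ethanol. Spasm amplitude was expressed as percent variation vs control, with ≥4 animals per spasmogen.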

Experiment [7] deals with Cavia porcellus. As to the kind of experiment: Bronchodilator activity in Hartley guinea pig assessed as inhibition of histamine-induced bronchoconstriction at 3.2 mg/kg, iv administered 2 mins post histamine challenge as 3 to 4 doses in 15 mins interval. It is filed as functional. In short, it runs like this:
as §3

Experiment [8] concerns Cavia porcellus. As to the kind of experiment: Bronchodilator activity in Hartley guinea pig assessed as inhibition of acetylcholine-induced bronchoconstriction at 3.2 mg/kg, iv administered 2 mins post acetylcholine challenge as 3 to 4 doses in 15 mins interval. It is filed as functional. In short, it runs like this:
as §3

Experiment [9] has as its system Canis familiaris. Kind of experiment: Bronchodilatory activity in anesthetized dog assessed as inhibition of pilocarpine-induced bronchospasms at 16 to 32 ug/kg administered through aerosol 15 mins post challenge measured up to 1 hr. It is filed as functional, Canis lupus familiaris. In short, it runs like this: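 Anesthetized dogs receive a pilocarpine injection of 400 µg/kg, followed by a pilocarpine perfusion of 4 µg/kg/min, to produce a long-acting bronchospasm. Airway resistance must rise to at least 200-300% of the resting value. After a 15-min control period, compound is given by ultrasonic aerosol. Read-out is percent inhibition of the pilocarpine bronchoconstriction, followed over the 1 h experiment.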

`CCCCCC(O)/C=C/C1C(O)CC(=O)C1CCCCCCC(=O)O` (stereo unspecified): the “inhibition (INH)” value in [1] came to 70%.

Regarding `CCCCC(C)(C)[C@H](O)/C=C/C1CCC(=O)[C@@H]1CCCCCCC(=O)O` (mixture of isomers), the ED50 in [2] was 0.0259 mg/kg; in [3] it was 0.00417 mg/kg; in experiment [4], 0.0429 mg/kg.

In the case of `CCCCC[C@](C)(O)/C=C/C1CCC(=O)[C@@H]1CCCCCCC(=O)O` (mixture of isomers), the results for the ED50 in [2] and in [3] were 0.00699 mg/kg and 0.00424 mg/kg, respectively. Further, the MED50 in [4] was determined as 0.0032 mg/kg.

As for `CCCCC[C@H](O)/C=C/C1CCC(=O)[C@@H]1CCCCSCC(=O)O` (mixture of isomers), the ED50 in experiment [2] turned out to be 0.00129 mg/kg; in experiment [3], 0.00507 mg/kg; in experiment [4] it was 0.00514 mg/kg; in experiment [5] it was 0.0016 mg/kg.

Consider `CCCCC[C@@H](O)/C=C/C1CCC(=O)[C@@H]1CCCCSCC(=O)O` (mixture of isomers), for which the figures for the ED50 in experiment [2] and in experiment [3] were 0.0233 mg/kg and 0.0113 mg/kg, respectively. The MED50 in experiment [4] stood at 0.2 mg/kg.

Take `CCCCC[C@](C)(O)/C=C/C1CCC(=O)[C@@H]1CCCCSCC(=O)O` (mixture of isomers): the ED50 was 0.0054 mg/kg in experiment [2], 0.00185 mg/kg in experiment [3] and 0.0193 mg/kg in experiment [4].

Turning to `CCCCC(C)(C)[C@H](O)/C=C/C1CCC(=O)[C@@H]1CCCCSCC(=O)O` (mixture of isomers), the figures for the ED50 in experiment [2], in experiment [3] and in experiment [4] were 0.0523 mg/kg, 0.0242 mg/kg and 0.604 mg/kg, respectively.

Turning to `CCCCC(C)(C)[C@@H](O)/C=C/C1CCC(=O)[C@@H]1CCCCSCC(=O)O` (mixture of isomers), the ED50 in experiment [2] is 0.032 mg/kg; in experiment [3], 0.324 mg/kg.

With `CCCCC[C@H](O)/C=C/C1CCC(=O)[C@@H]1CCCSCC(=O)O` (mixture of isomers), the inhibition in vivo at 3.2 mg/kg in experiment [6], in experiment [7] and in experiment [8] was below 50% in each case.

For `CCCCC[C@](C)(O)/C=C/C1CCC(=O)[C@@H]1CCCSCC(=O)O` (mixture of isomers), the ED50 in experiment [3] came out at 2.99 mg/kg. Besides, the inhibition in vivo at 3.2 mg/kg in experiment [6] and in [8] was below 50% throughout.

Regarding `CCCCC[C@H](O)/C=C/C1CCC(=O)[C@@H]1CCCCCSCC(=O)O` (mixture of isomers), the inhibition in vivo at 3.2 mg/kg in experiment [6], in [7] and in [8] was below 50% each time.

On to `CCCCC[C@@H](O)/C=C/C1CCC(=O)[C@@H]1CCCCCSCC(=O)O` (mixture of isomers), for which the inhibition in vivo at 3.2 mg/kg in experiment [6], in [7] and in experiment [8] was below 50% in each case.

With `CCCCC(C)(C)[C@H](O)/C=C/C1CCC(=O)[C@@H]1CCCCCSCC(=O)O` (mixture of isomers), the inhibition in vivo at 3.2 mg/kg in experiment [6], in [7] and in [8] was below 50% each time.

`CCCCC[C@H](O)/C=C/C1CCC(=O)C1CCCCCCC(=O)O` (mixture of isomers): the median effective dose (ED50) in experiment [2] came out at 0.000397 mg/kg; in [3], 0.0034 mg/kg; in experiment [4], 0.032 mg/kg.

On to `CC(C)NC[C@H](O)c1ccc(O)c(O)c1` [LEVISOPRENALINE], for which, in experiment [9], the “inhibition (INH)” value is 80%.
